Laboratory results from paper PMC4000071 (Journal of Toxicologic Pathology, 2014).

Key:
[1] = target: 5-HT1B receptors in the rat cerebral cortex (Rattus norvegicus, UniProt P28564); experiment: 5-HT1B receptor binding in rat cerebral cortex
[2] = target: T1, adrenergic α1D receptor (Homo sapiens, UniProt P25100); experiment: secondary pharmacology screens, α1D; type: binding; details: 10 µM
T1 sequence (P25100 1-572): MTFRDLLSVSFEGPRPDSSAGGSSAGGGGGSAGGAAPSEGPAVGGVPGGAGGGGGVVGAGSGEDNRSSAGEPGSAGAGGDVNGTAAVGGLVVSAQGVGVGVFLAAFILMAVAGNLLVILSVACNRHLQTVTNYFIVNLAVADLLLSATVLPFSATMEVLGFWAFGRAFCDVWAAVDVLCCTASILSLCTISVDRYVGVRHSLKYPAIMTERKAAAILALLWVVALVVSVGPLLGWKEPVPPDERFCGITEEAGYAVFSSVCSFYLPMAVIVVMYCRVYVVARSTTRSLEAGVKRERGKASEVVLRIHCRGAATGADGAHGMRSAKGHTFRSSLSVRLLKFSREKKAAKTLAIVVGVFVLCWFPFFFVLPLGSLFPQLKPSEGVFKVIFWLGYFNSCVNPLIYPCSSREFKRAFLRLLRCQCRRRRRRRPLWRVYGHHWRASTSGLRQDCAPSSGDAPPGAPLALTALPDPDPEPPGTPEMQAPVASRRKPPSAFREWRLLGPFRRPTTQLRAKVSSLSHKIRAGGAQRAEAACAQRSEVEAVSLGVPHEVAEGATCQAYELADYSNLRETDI

[3] = system: beagle dogs; experiment: 1-month toxicity study, in-life, clinical pathology and pathology; type: in vivo; details: dog
[4] = system: beagle dogs; experiment: 3-month toxicity study, in-life, clinical pathology and pathology; type: in vivo
Summary of the method: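 Beagles aged 9 months received 0, 7, 15 or 30 mg/kg/day by oral gavage for 3 months in 0.1 M lactic acid (pH 3.0). Groups were 3/sex/dose, with 3/sex added for 5-week recovery in control and high dose. Neurologic examination was done. Clinical pathology: pretest, Weeks 6, 13, end of recovery. Full tissue list including dorsal root ganglia. Eyes/optic nerve fixed in Davidson's, sciatic nerve in Bouin's, others in formalin. Sections ~5 µm, H&E.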

[5] = 1-month; type: in vivo, beagle dogs; details: dog; for mean brain concentration relative to that at 2.3 mg/kg: 4 weeks
Summary of the method: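 Beagles (7 males, 5 females) were dosed once daily by oral gavage for 4 weeks at 0, 2.3, 14 or 47 mg/kg/day. The vehicle was 0.1 M lactic acid in water (pH 3.0) at 5 mL/kg. Plasma was sampled on Days 1, 7 and 28. At necropsy, brain stem, hippocampus and frontal lobe were taken for drug measurement. Terminal plasma and brain concentrations are reported.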

[6] = 1-month, 47 mg/kg/day, 4 affected dogs
[7] = 1-month, 47 mg/kg/day, Week 2 until end of dosing
[8] = Female 15 mg/kg/day (N=3), 3 months
[9] = Female 15 mg/kg/day (N=3), 3 months, highest incidence shown
[10] = Female 30 mg/kg/day (N=2), after 5 weeks of recovery
[11] = Female 30 mg/kg/day (N=5), after 3 months of dosing
[12] = Male 7 mg/kg/day (N=3), 3 months, highest incidence shown
[13] = Male 15 mg/kg/day (N=3), 3 months
[14] = Male 15 mg/kg/day (N=3), 3 months, highest incidence shown
[15] = Male 30 mg/kg/day (N=3), 3 months
[16] = Male 30 mg/kg/day (N=3), 3 months, highest incidence shown
[17] = Male 30 mg/kg/day (N=3), after 5 weeks of recovery
[18] = Male 30 mg/kg/day (N=6), after 3 months of dosing
[19] = dog, 30 mg/kg/day 3 months then 5-week recovery
[20] = dog, 30 mg/kg/day males, Week 3 until end of dosing
[21] = dog, 30 mg/kg/day, after 3 months

Sequence of 5-HT1B receptors in the rat cerebral cortex (P28564 whole entry): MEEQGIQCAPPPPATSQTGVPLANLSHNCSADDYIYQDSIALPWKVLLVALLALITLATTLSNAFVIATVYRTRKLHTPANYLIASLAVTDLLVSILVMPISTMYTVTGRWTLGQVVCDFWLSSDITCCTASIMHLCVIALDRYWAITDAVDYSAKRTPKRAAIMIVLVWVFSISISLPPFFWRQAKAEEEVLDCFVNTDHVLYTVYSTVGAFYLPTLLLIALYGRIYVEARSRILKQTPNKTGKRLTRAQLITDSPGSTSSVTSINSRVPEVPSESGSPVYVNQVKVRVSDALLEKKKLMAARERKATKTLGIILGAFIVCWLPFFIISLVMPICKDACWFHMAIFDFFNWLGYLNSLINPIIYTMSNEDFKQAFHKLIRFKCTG

What does the source list for `COc1cc2c(c(N3CCN(C)CC3)c1)O[C@@H](C(=O)Nc1ccc(N3CCOCC3)cc1)CC2` [AZD3783, (2R)-6-methoxy-8-(4-methylpiperazin-1-yl)-N-(4-morpholin-4-ylphenyl) chromane-2-carboxamide]?
Ki ([1]; rat cerebral cortex): 51 nM; affinity lower than for the guinea pig or human 5-HT1B receptors ([1]; rat vs guinea pig or human): approximately 4 fold; binding to adrenergic α1D receptor [2]: binds; ECG ([3]; 1-month): no treatment-related effect on ECG; pathological findings in spinal cord or any CNS tissues ([3]; 1-month, 2.3 mg/kg/day): no pathological findings; pathological findings in spinal cord or any CNS tissues ([3]; 1-month, 14 mg/kg/day): no pathological findings; dogs with mild to marked increases in liver enzymes (incidence) ([3]; 1-month, 47 mg/kg/day): 4 of 12; electron microscopy of liver and gallbladder ([3]; 1-month, 47 mg/kg/day): lamellar bodies consistent with PLD; liver microscopic findings ([3]; 1-month, 47 mg/kg/day): inflammatory cell infiltration, degenerative and necrotic changes in the centrilobular region and moderate pigments in histiocytes; lymphoid tissues microscopic findings ([3]; 1-month, 47 mg/kg/day): increased incidence and severity of lymphocytolysis; ALT increase in affected dogs [3, 6]: up to 17 fold vs. pretest; Aspartate aminotransferase (AST) increase in affected dogs [3, 6]: up to 7 fold vs. pretest; GLDH increase in affected dogs [3, 6]: up to 37 fold vs. pretest; alanine aminotransferase (ALT) group mean elevation [3, 7]: approximately 3 fold; glutamate dehydrogenase (GLDH) group mean elevation [3, 7]: ~7 fold; mortality ([3]; 1-month, 2.3, 14, 47 mg/kg/day): All animals survived to scheduled necropsy; ophthalmology observations ([3]; 1-month, all doses): No treatment-related observations were seen in the eyes of any dog; platelet counts increase ([3]; 1-month, females, 47 mg/kg/day): 24–52%; platelet counts increase ([3]; 1-month, males, 47 mg/kg/day): 10–15%; pathological findings in spinal cord or any CNS tissues ([3]; recovery animals previously dosed at 47 mg/kg/day): no pathological findings; D.R. ganglion: cerv., thoracic, lumbar: Vacuolation; ganglion cell (incidence) ([4]; Female 7 mg/kg/day (N=3), 3 months, highest incidence shown): 2; Ophthalmologic finding: Normal (number of dogs) ([4]; Female 7 mg/kg/day (N=3), after 3 months of dosing): 3; Brain: Degeneration/necrosis; neuronal (incidence) [4, 8]: 1; Brain: Degeneration: nerve fiber (incidence) [4, 8]: 1; Brain: Gliosis (incidence) [4, 8]: 1; Brain: Vacuolation: neuronal (incidence) [4, 8]: 2; D.R. ganglion: cerv., thoracic, lumbar: Inflammation (incidence) [4, 9]: 2; D.R. ganglion: cerv., thoracic, lumbar: Vacuolation; ganglion cell (incidence) [4, 9]: 3; Ophthalmologic finding: Normal (number of dogs) ([4]; Female 15 mg/kg/day (N=3), after 3 months of dosing): 3; Ophthalmologic finding: Chorioretinal scar (number of dogs) [4, 10]: 1; Ophthalmologic finding: Normal (number of dogs) [4, 10]: 1; Ophthalmologic finding: Retinal detachment (number of dogs) [4, 10]: 1; Ophthalmologic finding: Normal (number of dogs) [4, 11]: 2; Ophthalmologic finding: Retinal detachment (number of dogs) [4, 11]: 2; Ophthalmologic finding: Retinal hemorrhage (number of dogs) [4, 11]: 2; Ophthalmologic finding: Vitreal hemorrhage (number of dogs) [4, 11]: 1; D.R. ganglion: cerv., thoracic, lumbar: Inflammation (incidence) [4, 12]: 1; D.R. ganglion: cerv., thoracic, lumbar: Vacuolation; ganglion cell (incidence) [4, 12]: 1; Ophthalmologic finding: Normal (number of dogs) ([4]; Male 7 mg/kg/day (N=3), after 3 months of dosing): 3; Brain: Degeneration: nerve fiber (incidence) [4, 13]: 1; Brain: Vacuolation: neuronal (incidence) [4, 13]: 3; Eye/Optic nerve: Degeneration, optic nerve fiber (incidence) [4, 13]: 1; Eye/Optic nerve: Inflammation: retina (incidence) [4, 13]: 1; D.R. ganglion: cerv., thoracic, lumbar: Degeneration: nerve fiber (incidence) [4, 14]: 2; D.R. ganglion: cerv., thoracic, lumbar: Inflammation (incidence) [4, 14]: 2; D.R. ganglion: cerv., thoracic, lumbar: Vacuolation; ganglion cell (incidence) [4, 14]: 3; Ophthalmologic finding: Normal (number of dogs) ([4]; Male 15 mg/kg/day (N=3), after 3 months of dosing): 3; Brain: Degeneration/necrosis; neuronal (incidence) [4, 15]: 3; Brain: Degeneration: nerve fiber (incidence) [4, 15]: 3; Brain: Gliosis (incidence) [4, 15]: 3; Brain: Inflammation: perivascular (incidence) [4, 15]: 3; Brain: Vacuolation: neuronal (incidence) [4, 15]: 3; Eye/Optic nerve: Degeneration, optic nerve fiber (incidence) [4, 15]: 1; Eye/Optic nerve: Inclusion: retina (incidence) [4, 15]: 3; Eye/Optic nerve: Inflammation: retina (incidence) [4, 15]: 1; Sciatic nerve: Degeneration: nerve fiber (incidence) [4, 15]: 1; D.R. ganglion: cerv., thoracic, lumbar: Degeneration: nerve fiber (incidence) [4, 16]: 3; D.R. ganglion: cerv., thoracic, lumbar: Inflammation (incidence) [4, 16]: 2; D.R. ganglion: cerv., thoracic, lumbar: Vacuolation; ganglion cell (incidence) [4, 16]: 3; Spinal cord, cerv., thoracic, lumbar: Degeneration: nerve fiber (incidence) [4, 16]: 2; Ophthalmologic finding: Chorioretinal scar (number of dogs) [4, 17]: 2; Ophthalmologic finding: Tepatum hyperreflectivity (number of dogs) [4, 17]: 1; Ophthalmologic finding: Normal (number of dogs) [4, 18]: 2; Ophthalmologic finding: Retinal detachment (number of dogs) [4, 18]: 2; Ophthalmologic finding: Retinal hemorrhage (number of dogs) [4, 18]: 3; Ophthalmologic finding: Vitreal hemorrhage (number of dogs) [4, 18]: 1; GLDH increase vs pretest ([4]; decedent female, 30 mg/kg/day): 2 fold; WBC increase vs pretest ([4]; decedent female, 30 mg/kg/day): < 2 fold; neutrophils increase vs pretest ([4]; decedent female, 30 mg/kg/day): 2 fold; bile increase vs pretest ([4]; decedent female, 30 mg/kg/day, Day 84): 5 fold; brain findings after recovery [4, 19]: extensive neuronal loss accompanied by marked astrogliosis; reversibility of pathological lesions (except thymus and bone marrow) [4, 19]: still present after the 5-week recovery period; ALT group mean elevation vs. pretest [4, 20]: ca. 2 fold; GLDH group mean elevation vs. pretest [4, 20]: ca. 4 fold; platelet counts increase [4, 21]: 24–30%; reticulocytes (% and total count) decrease [4, 21]: 42–50%; NOEL ([4]; dog, 3-month study): not established; severity of lesions in the brain ([4]; dog, 3-month, 15 and 30 mg/kg/day): dose-related and ranged from slight to moderate; ophthalmologic observations ([4]; dog, 3-month, Week 6 examination): No treatment-related ophthalmologic observations; gallbladder microscopic findings ([4]; dog, 3-month, all treated groups): pigment deposit (lamina propria) was noted in all animals in the treated groups; mean brain concentration relative to that at 2.3 mg/kg ([5]; 14 mg/kg): 38 fold; mean brain concentration relative to that at 2.3 mg/kg ([5]; 47 mg/kg): 460 fold; brain/plasma concentration ratio ([5]; across the dose range, after 4 weeks of dosing): approximately 4
